Our source for the Biological activity, ID50 and pA2 values is ChEMBL document CHEMBL1124265, “Effects of D-amino acid substitution on antagonist activities of angiotensin II analogues” (J Med Chem, 1988).

For assay [1], the target named is Angiotensin II receptor (Homo sapiens) (UniProt P30556+P50052). As to the kind of experiment: In vitro angiotensin II-like activity, expressed as percent relative to angiotensin II, measured in the rabbit aorta strip assay. Conditions: Oryctolagus cuniculus. In kind it is functional, tissue-based.
Assay [2] has as its system Rattus norvegicus. Briefly: Dose required for the two fold increase in the dose of AII to produce the same elevation in blood pressure as in the control period.(in vivo). In kind it is functional. A digest of the protocol:
(§1)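 Rat blood pressure assay in vivo, using 250-g rats. ID50 is the antagonist dose, in ng/rat per min, that requires a twofold increase in the AII dose to give the same blood pressure rise as in the control period.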

The species named for assay [3] is Rattus norvegicus. Briefly: Dose required for the two fold increase in the dose of AII to produce the same elevation in blood pressure as in the control period. The assay is classed as functional. The method in brief:
as §1

Assay [4] has as its system Rattus norvegicus. As to the kind of experiment: In vivo AII-like activity, expressed as percent activity relative to AII (angiotensin II), measured in rat blood pressure assay. In kind it is functional. The method in brief: (§2)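 Rat blood pressure assay in vivo. Residual agonist activity is expressed as percent activity relative to AII.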
Assay [5] concerns Rattus norvegicus. As to the kind of experiment: AII-like activity, expressed as percent relative to AII (angiotensin II) was measured in the in vivo rat blood pressure assay. In kind it is functional. The method in brief: as §2
Assay [6] is filed under the species Oryctolagus cuniculus. Briefly: In vitro AII-like activity, expressed as percent activity relative to AII (angiotensin II), measured in rabbit aorta. The assay is classed as functional.
Assay [7] is filed under the species Oryctolagus cuniculus. Briefly: AII-like activity, expressed as percent relative to AII (angiotensin II) was measured in the in vitro rabbit aorta strip assay; g = partial agonist at 10 ng/mL. In kind it is functional. Particulars: filed as partial agonist.
For assay [8], the system named is Rattus norvegicus. Briefly: In vivo AII-like activity, expressed as percent activity relative to AII (angiotensin II), measured in rat blood pressure assay; g = partial agonist at 10 ng/mL. The assay is classed as functional, organism-based. Conditions: filed as partial agonist. A digest of the protocol: as §2
The species entered for assay [9] is Oryctolagus cuniculus. Briefly: pA2 value was determined in the range of competitive inhibition in the in vitro rabbit aorta strip assay; g = partial agonist at 10 ng/mL. The assay is classed as functional. Particulars: filed as partial agonist.
For assay [10], the species on record is Oryctolagus cuniculus. As to the kind of experiment: AII-like activity, expressed as percent activity relative to AII (angiotensin II), measured in rabbit aorta strip assay.

`CC[C@H](C)[C@H](NC(=O)[C@@H]1CCCN1C(=O)[C@H](Cc1c[nH]cn1)NC(=O)[C@@H](NC(=O)[C@H](Cc1ccc(O)cc1)NC(=O)[C@@H](NC(=O)[C@@H](CCCN=C(N)N)NC(=O)CNC)C(C)C)[C@@H](C)CC)C(=O)O` registered a Biological activity in assay [1] of -0%. The compound further had an ID50 in the assay on Rattus norvegicus [2] of 150 ng min-1 rat-1.

In turn, `CC[C@H](C)[C@H](NC(=O)[C@@H]1CCCN1C(=O)[C@H](Cc1c[nH]cn1)NC(=O)[C@@H](NC(=O)[C@H](Cc1ccc(O)cc1)NC(=O)[C@@H](NC(=O)[C@H](CCCN=C(N)N)NC(=O)CNC)C(C)C)[C@@H](C)CC)C(=O)O` came in with a Biological activity in assay [1] of -0%. For the same compound, in the assay with Rattus norvegicus [2], the ID50 worked out at 10 ng min-1 rat-1.

`CC[C@H](C)[C@H](NC(=O)[C@H](Cc1ccc(O)cc1)NC(=O)[C@@H](NC(=O)[C@H](CCCN=C(N)N)NC(=O)CNC)C(C)C)C(=O)N[C@@H](Cc1c[nH]cn1)C(=O)N1CCC[C@H]1C(=O)N[C@@H](C(=O)O)c1ccccc1` gave a Biological activity in [1] of -0%. The ID50 in the assay listed under Rattus norvegicus [3] is 3.5 ng min-1 rat-1.

On to `CC[C@H](C)[C@H](NC(=O)[C@H](Cc1ccccc1)NC(=O)[C@@H](NC(=O)[C@H](CCCN=C(N)N)NC(=O)CNC)C(C)C)C(=O)N[C@@H](Cc1c[nH]cn1)C(=O)N1CCC[C@H]1C(=O)N[C@@H](Cc1ccc(O)cc1)C(=O)O`, for which, in assay [1], the Biological activity was -0%. This compound also registered an ID50 in the assay listed under Rattus norvegicus [3] of 50 ng min-1 rat-1.

Take `CC[C@H](C)[C@H](NC(=O)[C@@H]1CCCN1C(=O)[C@H](Cc1c[nH]cn1)NC(=O)[C@H](NC(=O)[C@H](Cc1ccc(O)cc1)NC(=O)[C@H](NC(=O)[C@H](CCCN=C(N)N)NC(=O)CNC)C(C)C)C(C)C)C(=O)O`: the Biological activity is -0% in [1] and 0% in the assay on Rattus norvegicus [4]. This compound showed an ID50 in the assay on Rattus norvegicus [2] greater than 1000 ng min-1 rat-1.

In the case of `CC[C@H](C)[C@H](NC(=O)[C@H](Cc1ccc(O)cc1)NC(=O)[C@@H](NC(=O)[C@H](CCCNC(=N)N)NC(=O)CNC)C(C)C)C(=O)N[C@@H](Cc1c[nH]cn1)C(=O)N1CCC[C@H]1C(=O)N[C@@H](C(=O)O)C(C)C`, the Biological activity in the assay with Rattus norvegicus [5] was 10. Moreover, in the assay filed under Rattus norvegicus [3], the ID50 is recorded as 50 ng min-1 rat-1.

In the assay filed under Oryctolagus cuniculus [6], `CC[C@H](C)[C@H](NC(=O)[C@H](Cc1ccc(O)cc1)NC(=O)[C@@H](NC(=O)[C@H](CCCN=C(N)N)NC(=O)CNC)C(C)C)C(=O)N[C@@H](Cc1c[nH]cn1)C(=O)N1CCC[C@H]1C(=O)N[C@H](Cc1ccccc1)C(=O)O` showed a Biological activity of 0%. This compound also displayed an ID50 in the assay filed under Rattus norvegicus [3] of 12.5 ng min-1 rat-1.

`CC[C@H](C)[C@H](NC(=O)[C@H](Cc1ccc(O)cc1)NC(=O)[C@@H](NC(=O)[C@H](CCCNC(=N)N)NC(=O)CNC)C(C)C)C(=O)N[C@@H](Cc1c[nH]cn1)C(=O)N1CCC[C@H]1C(=O)N[C@](C)(Cc1ccccc1)C(=O)O`: in the assay listed under Rattus norvegicus [3], the ID50 came out at 10 ng min-1 rat-1.

For `CC[C@H](C)[C@H](NC(=O)[C@H](Cc1ccc(O)cc1)NC(=O)[C@@H](NC(=O)[C@H](CCCN=C(N)N)NC(=O)CNC)C(C)C)C(=O)N[C@H](Cc1c[nH]cn1)C(=O)N1CCC[C@H]1C(=O)N[C@H](Cc1ccccc1)C(=O)O`, the Biological activity in assay [1] is -0%; in the assay on Rattus norvegicus [4], 0%. The compound further showed an ID50 in the assay listed under Rattus norvegicus [3] of 0 ng min-1 rat-1.

Take `CC[C@H](C)[C@H](NC(=O)[C@H](Cc1ccc(O)cc1)NC(=O)[C@@H](NC(=O)[C@H](CCCNC(=N)N)NC(=O)C[C@@H](N)C(=O)O)C(C)C)C(=O)N[C@@H](Cc1c[nH]cn1)C(=O)N1CCC[C@H]1C(=O)N[C@@H](CC(C)C)C(=O)O`: in the assay filed under Rattus norvegicus [3], the ID50 is listed as 15 ng min-1 rat-1.

`CC[C@H](C)[C@H](NC(=O)C(C)NC(=O)[C@H](Cc1c[nH]cn1)NC(=O)[C@H](NC(=O)[C@@H](Cc1ccc(O)cc1)NC(=O)[C@@H](NC(=O)[C@H](CCCNC(=N)N)NC(=O)[C@@H](N)CC(=O)O)C(C)C)C(C)C)C(=O)O` (stereo in doubt): the ID50 in the assay filed under Rattus norvegicus [3] is on record as 0 ng min-1 rat-1.

Take `CC[C@H](C)[C@H](NC(=O)[C@H](Cc1ccc(O)cc1)NC(=O)[C@@H](NC(=O)[C@H](CCCN=C(N)N)NC(=O)CNC)C(C)C)C(=O)N[C@@H](Cc1c[nH]cn1)C(=O)N1CCC[C@H]1C(=O)N[C@H](C(=O)O)c1ccccc1`: the Biological activity result in the assay filed under Oryctolagus cuniculus [7] and in the assay with Rattus norvegicus [8] was “Partial agonist” throughout.

In the assay listed under Rattus norvegicus [3], `CC[C@H](C)[C@H](NC(=O)[C@H](Cc1ccc(O)cc1)NC(=O)[C@@H](NC(=O)[C@H](CCCNC(=N)N)NC(=O)CNC)C(C)C)C(=O)N[C@@H](Cc1c[nH]cn1)C(=O)N1CCC[C@H]1C(=O)N[C@H](Cc1ccccc1)C(N)=O` returned an ID50 of 12.5 ng min-1 rat-1.

Regarding `CC[C@H](C)[C@H](NC(=O)[C@H](Cc1ccc(O)cc1)NC(=O)[C@@H](NC(=O)[C@H](CCCN=C(N)N)NC(=O)CNC)C(C)C)C(=O)N[C@@H](Cc1c[nH]cn1)C(=O)N1CCC[C@H]1C(=O)N[C@H](Cc1ccc(O)cc1)C(=O)O`, the Biological activity in assay [1] is -0%. Besides, in the assay filed under Rattus norvegicus [3], the ID50 amounted to 20 ng min-1 rat-1.

For `CC[C@H](C)[C@H](NC(=O)[C@H](Cc1ccc(O)cc1)NC(=O)[C@@H](NC(=O)[C@H](CCCN=C(N)N)NC(=O)CNC)C(C)C)C(=O)N[C@@H](Cc1c[nH]cn1)C(=O)N1CCC[C@H]1C(=O)N[C@@H](CCc1ccccc1)C(=O)O`, the pA2 entry in the assay listed under Oryctolagus cuniculus [9] is “Partial agonist”. Also, the Biological activity entry in the assay listed under Oryctolagus cuniculus [7] is “Partial agonist”.

Regarding `CC[C@H](C)[C@H](NC(=O)[C@H](Cc1ccccc1)NC(=O)[C@@H](NC(=O)[C@H](CCCN=C(N)N)NC(=O)CNC)C(C)C)C(=O)N[C@@H](Cc1c[nH]cn1)C(=O)N1CCC[C@H]1C(=O)N[C@H](Cc1ccc(O)cc1)C(=O)O`, the Biological activity in assay [1] was -0%. This compound also gave an ID50 in the assay listed under Rattus norvegicus [3] of 25 ng min-1 rat-1.

For the compound `CC[C@H](C)[C@H](NC(=O)[C@H]1CCCN1C(=O)[C@H](Cc1c[nH]cn1)NC(=O)[C@@H](NC(=O)[C@H](Cc1ccc(O)cc1)NC(=O)[C@@H](NC(=O)[C@H](CCCNC(=N)N)NC(=O)[C@@H](N)CC(=O)O)C(C)C)[C@@H](C)CC)C(=O)O`, the Biological activity in the assay listed under Oryctolagus cuniculus [10] turned out to be 0.1%.

As for `CC[C@H](C)[C@H](NC(=O)[C@H](Cc1ccc(O)cc1)NC(=O)[C@@H](NC(=O)[C@H](CCCN=C(N)N)NC(=O)CNC)C(C)C)C(=O)N[C@@H](Cc1c[nH]cn1)C(=O)N1CCC[C@H]1C(=O)N[C@@H](C)C(=O)O`, the Biological activity in [1] is -0%. The ID50 in the assay listed under Rattus norvegicus [3] was 15 ng min-1 rat-1.

For the compound `CC[C@H](C)[C@H](NC(=O)[C@@H]1CCCN1C(=O)[C@@H](Cc1c[nH]cn1)NC(=O)[C@@H](NC(=O)[C@H](Cc1ccc(O)cc1)NC(=O)[C@@H](NC(=O)[C@H](CCCN=C(N)N)NC(=O)CNC)C(C)C)[C@@H](C)CC)C(=O)O`, the values for the Biological activity (in assay [1]; in the assay on Rattus norvegicus [5]) were -0% and 0%, respectively. Moreover, in the assay with Rattus norvegicus [2], the ID50 is greater than 1000 ng min-1 rat-1.
